In data set [1] the test system is Mycobacterium tuberculosis. The data set can be described thus: Antitubercular activity against Mycobacterium tuberculosis H37Rv by MABA assay. It counts as functional. Summed up:
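Actives re-tested at lower concentrations against H37Rv (ATCC 27294) in BACTEC 12B medium by Microplate Alamar Blue Assay. MIC taken as lowest concentration giving […] fluorescence reduction versus controls; rifampin reference.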

Data set [2] relates to Mycobacterium tuberculosis. The data set can be described thus: Antitubercular activity against Mycobacterium tuberculosis H37Rv at 6.25 ug/mL by MABA assay. The class given is functional. The note with it: read-out: GI. Summed up:
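Primary screen against M. tuberculosis H37Rv (ATCC 27294) in BACTEC 12B medium by broth microdilution Microplate Alamar Blue Assay; fluorescent compounds run instead in BACTEC 460 radiometric system. Compounds above 95% inhibition counted active.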
On the technique in general: Alamar Blue is a resazurin reagent that responds to reducing activity.

Data set [3] relates to Staphylococcus aureus. The data set can be described thus: Antibacterial activity against Staphylococcus aureus at 50 to 100 uM after 24 hrs by well diffusion method. The class given is functional. Summed up: (§1)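 Nutrient agar plates with 10 mm wells cut by cork borer; 24-h subcultured bacteria swabbed on. Compounds dissolved in chloroform, 50 to 100 μM added to wells, gentamycin as standard. Incubated 24 h at 24–28 °C; inhibition zone diameter measured and converted to percent inhibition.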
(In general: Agar diffusion results depend on both activity and mobility in agar.)

Data set [4] concerns Escherichia coli. The data set can be described thus: Antibacterial activity against Escherichia coli at 50 to 100 uM after 24 hrs by well diffusion method. The class given is functional. The essentials:
as §1

In data set [5] the test system is Pseudomonas aeruginosa. The data set can be described thus: Antibacterial activity against Pseudomonas aeruginosa at 50 to 100 uM after 24 hrs by well diffusion method. The class given is functional. The essentials:
as §1

Data set [6] relates to Salmonella typhi. The data set can be described thus: Antibacterial activity against Salmonella typhi at 50 to 100 uM after 24 hrs by well diffusion method. Details: unit not given here. The class given is functional, Salmonella enterica subsp. enterica serovar Typhi. Summed up:
as §1

Data set [7] is described as follows: Cytotoxicity against Vero-C1008 cells at 6.25 to 50 ug/mL by neutral red uptake assay. The class given is cell-based. The note with it: chlorocebus sabaeus. The essentials:
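Vero-C-1008 cells exposed to 6.25 to 50 μg/mL compound; viability read by neutral red uptake.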

These results are taken from ChEMBL document CHEMBL1148007, “Synthesis of new S-derivatives of clubbed triazolyl thiazole as anti-Mycobacterium tuberculosis agents” (Bioorg Med Chem, 2007).

SMILES strings stand for the structures. ≈ marks a conversion by molar mass, not a printed value.

One may read the MIC as the lowest concentration that inhibits growth of the organism. Turning to `CC(=O)Nc1nc(Cc2nnc(S)n2NC(=O)c2cccc([N+](=O)[O-])c2)cs1`, the MIC in data set [1] is 6.25 µM (≈ 2.62 µg/mL). In data set [2], the inhibition of growth at 6.25 µg/mL was 100%. Besides, the inhibition zone in data set [3] turned out to be 16 mm; in data set [4] it was 12 mm; in data set [5], 16 mm. This compound showed an Inhibition in data set [6] of 12. Also, the Activity entry in data set [7] is on record as “Non-toxic”.
On to `O=C(O)CCNc1nc(Cc2nnc(SCC(=O)N/N=C/c3ccccc3)n2NC(=O)c2ccc(Cl)cc2)cs1`, for which the MIC in data set [1] came out at 3.13 µM (≈ 1.88 µg/mL). Further, the inhibition of growth at 6.25 µg/mL in data set [2] turned out to be 96%. For the same compound, the values for the inhibition zone in data set [3], in data set [4] and in data set [5] were 22 mm, 18 mm and 27 mm, respectively. The Inhibition in data set [6] came to 22. The Activity result in data set [7] was “Non-toxic”.
`CC(=O)Nc1nc(Cc2nnc(SCC(=O)N/N=C/c3ccccc3)n2NC(=O)c2cccc([N+](=O)[O-])c2)cs1` came in with a minimum inhibitory concentration (MIC) in data set [1] of 0.78 µM (≈ 0.452 µg/mL). In data set [2], the inhibition of growth at 6.25 µg/mL was found to be 100%. Further, the inhibition zone in data set [3] was 30 mm; in data set [4] it was 24 mm; in data set [5], 31 mm. The same compound returned an Inhibition in data set [6] of 26. Also, the Activity result in data set [7] is on record as “Non-toxic”.
As to `N#CCSc1nnc(Cc2csc(NC(=O)c3ccccc3)n2)n1NC(=O)c1ccc(Cl)cc1`, the MIC in data set [1] worked out at 3.13 µM (≈ 1.6 µg/mL). In data set [2], the inhibition of growth at 6.25 µg/mL worked out at 96%. In addition, the results for the inhibition zone in data set [3], in data set [4] and in data set [5] were 31 mm, 27 mm and 27 mm, respectively. In data set [6], this compound gave an Inhibition of 19. The Activity result in data set [7] is “Non-toxic”.
